ChEMBL document CHEMBL1140128 (J Med Chem, 2008)
Each block holds one molecule with its values, some of them ahead of it. Activity calls are given as the source filed them. The calls are words filed in the database; no cut-off is given here.

Tests used:
Melanocortin receptor 5 = Melanocortin receptor 5 (Mus musculus, UniProt P41149); experiment: Agonist activity at mouse MC5R expressed in HEK293 cells by CRE/beta-galactosidase reporter gene assay; type: functional, cell-based
Procedure, shortened: (§1)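 HEK293 cells stably expressing the mouse receptor (G418 selection) were transfected with CRE/β-galactosidase reporter. After 48 h they were stimulated for 6 h with peptide (10^-4–10^-12 M) in DMEM with 0.1 mg/mL BSA and 0.1 mM IBMX. Lysates were read with ONPG substrate at OD405 and normalized to protein (OD595) and to a 10^-4 M forskolin control.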

[1] = target: Melanocortin receptor 3 (Mus musculus) (UniProt P33033); experiment: Antagonist activity at mouse MC3R expressed in HEK293 cells assessed as effect on MT2 peptide-induced response up to 100 uM by CRE/beta-galactosidase reporter gene assay; type: functional, cell-based
Sequence of Melanocortin receptor 3 (Mus musculus) (P33033 whole entry): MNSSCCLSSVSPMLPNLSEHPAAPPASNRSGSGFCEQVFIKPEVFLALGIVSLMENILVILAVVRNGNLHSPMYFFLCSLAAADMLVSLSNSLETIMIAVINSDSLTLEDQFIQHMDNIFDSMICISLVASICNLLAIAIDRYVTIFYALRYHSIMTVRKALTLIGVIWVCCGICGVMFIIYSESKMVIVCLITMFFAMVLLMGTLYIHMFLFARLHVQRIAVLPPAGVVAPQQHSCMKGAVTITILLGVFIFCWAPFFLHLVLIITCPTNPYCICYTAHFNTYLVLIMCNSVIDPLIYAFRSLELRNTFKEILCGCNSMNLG
Procedure, shortened: (§2)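 Mouse MC3R HEK293 stable line carrying transfected CRE/β-galactosidase reporter, 6 h stimulation in IBMX-containing medium. Peptides tested for dose-dependent competitive displacement of MTII agonist at up to 10 μM (footnote: up to 100 μM).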

[2] = target: Melanocortin receptor 3 (Mus musculus) (UniProt P33033); experiment: Agonist activity at mouse MC3R expressed in HEK293 cells up to 100 uM by CRE/beta-galactosidase reporter gene assay; type: functional, cell-based; procedure, shortened: as §1
Melanocortin receptor 4 [3] = target: T1, Melanocortin receptor 4 (Mus musculus, UniProt P56450); experiment: Antagonist activity at mouse MC4R expressed in HEK293 cells assessed as effect on MT2 peptide-induced response by CRE/beta-galactosidase reporter gene assay; type: functional, cell-based; settings: read-out: pA2 (converted)
T1 sequence (P56450 whole entry): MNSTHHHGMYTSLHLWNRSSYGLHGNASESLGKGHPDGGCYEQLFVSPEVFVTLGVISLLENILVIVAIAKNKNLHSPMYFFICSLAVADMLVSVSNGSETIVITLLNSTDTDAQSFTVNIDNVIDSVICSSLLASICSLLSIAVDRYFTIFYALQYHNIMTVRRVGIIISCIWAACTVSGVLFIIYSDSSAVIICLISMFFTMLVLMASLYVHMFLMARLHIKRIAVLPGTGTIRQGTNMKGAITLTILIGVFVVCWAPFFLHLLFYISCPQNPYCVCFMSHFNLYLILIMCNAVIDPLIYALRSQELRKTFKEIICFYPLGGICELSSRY

Melanocortin receptor 4 [4] = target: T1, Melanocortin receptor 4; experiment: Agonist activity at mouse MC4R expressed in HEK293 cells by CRE/beta-galactosidase reporter gene assay; type: functional, cell-based; procedure, shortened: as §1
Melanocortin receptor 3 [5] = target: T2, Melanocortin receptor 3 (Mus musculus, UniProt P33033); experiment: Antagonist activity at mouse MC3R expressed in HEK293 cells assessed as effect on MT2 peptide-induced response by CRE/beta-galactosidase reporter gene assay; type: functional, cell-based; settings: for Kb: read-out: pA2 (converted); procedure, shortened: as §2
T2 sequence (P33033 whole entry): as the sequence (P33033 whole entry) above

Mus musculus [6] = organism: Mus musculus; experiment: Selectivity for mouse MC4R over mouse MC3R by CRE/beta-galactosidase reporter gene assay
Mus musculus [7] = organism: Mus musculus; experiment: Selectivity for mouse MC4R over mouse MC1R by CRE/beta-galactosidase reporter gene assay
[8] = target: Melanocortin receptor 3 (Mus musculus) (UniProt P33033); experiment: Agonist activity at mouse MC3R expressed in HEK293 cells by CRE/beta-galactosidase reporter gene assay relative to Ac-His-DPhe7-Arg-Trp-NH2 peptide; type: functional, cell-based; procedure, shortened: as §1
[9] = target: Melanocyte-stimulating hormone receptor (Mus musculus) (UniProt Q01727); experiment: Agonist activity at mouse MC1R expressed in HEK293 cells by CRE/beta-galactosidase reporter gene assay relative to Ac-His-DPhe7-Arg-Trp-NH2 peptide; type: functional, cell-based; procedure, shortened: as §1
Sequence of Melanocyte-stimulating hormone receptor (Mus musculus) (Q01727 whole entry, looked up): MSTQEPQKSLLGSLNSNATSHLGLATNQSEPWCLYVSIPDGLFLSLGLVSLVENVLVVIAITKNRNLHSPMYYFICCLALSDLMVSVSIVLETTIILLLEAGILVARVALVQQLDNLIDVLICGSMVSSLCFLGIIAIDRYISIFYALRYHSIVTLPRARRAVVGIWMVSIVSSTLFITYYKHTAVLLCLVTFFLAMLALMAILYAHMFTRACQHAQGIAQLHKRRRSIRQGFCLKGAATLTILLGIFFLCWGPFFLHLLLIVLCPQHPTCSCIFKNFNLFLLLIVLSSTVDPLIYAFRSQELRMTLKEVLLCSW

[10] = target: Melanocyte-stimulating hormone receptor (Mus musculus, UniProt Q01727); experiment: Agonist activity at mouse MC1R expressed in HEK293 cells by CRE/beta-galactosidase reporter gene assay; type: functional, cell-based
Sequence of Melanocyte-stimulating hormone receptor (Q01727 whole entry): as the sequence (Q01727 whole entry, looked up) above
Procedure, shortened: (§3)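 HEK293 cells stably expressing the mouse receptor (G418 selection) were transfected with CRE/β-galactosidase reporter. Lysates were read with ONPG substrate at OD405 and normalized to protein (OD595) and to a 10^-4 M forskolin control.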

[11] = target: Melanocortin receptor 5 (Mus musculus) (UniProt P41149); experiment: Agonist activity at mouse MC5R expressed in HEK293 cells by CRE/beta-galactosidase reporter gene assay relative to Ac-His-DPhe7-Arg-Trp-NH2 peptide; type: functional, cell-based; procedure, shortened: as §1
Sequence of Melanocortin receptor 5 (Mus musculus) (P41149 whole entry): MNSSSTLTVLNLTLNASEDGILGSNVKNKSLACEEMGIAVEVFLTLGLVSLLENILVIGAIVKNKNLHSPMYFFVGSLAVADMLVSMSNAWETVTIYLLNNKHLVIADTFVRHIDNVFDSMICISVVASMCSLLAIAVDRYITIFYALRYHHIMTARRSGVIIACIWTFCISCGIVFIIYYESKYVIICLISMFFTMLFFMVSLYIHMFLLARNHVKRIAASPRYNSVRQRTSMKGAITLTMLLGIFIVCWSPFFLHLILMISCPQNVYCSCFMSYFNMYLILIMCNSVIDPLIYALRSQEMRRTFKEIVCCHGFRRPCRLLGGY

[12] = target: Melanocortin receptor 4 (Mus musculus) (UniProt P56450); experiment: Agonist activity at mouse MC4R expressed in HEK293 cells by CRE/beta-galactosidase reporter gene assay relative to Ac-His-DPhe7-Arg-Trp-NH2 peptide; type: functional, cell-based; procedure, shortened: as §1
Sequence of Melanocortin receptor 4 (Mus musculus) (P56450 whole entry): as the sequence (P56450 whole entry) above

Melanocortin receptor 3 [13] = target: T2, Melanocortin receptor 3; experiment: Agonist activity at mouse MC3R expressed in HEK293 cells by CRE/beta-galactosidase reporter gene assay; type: functional, cell-based; procedure, shortened: as §3

Sequence of Melanocortin receptor 5 (P41149 whole entry): as the sequence (P41149 whole entry) above

EC50 (Melanocortin receptor 5): 226 nM
SMILES: CC(=O)N[C@@H](Cc1cnc[nH]1)C(=O)N[C@H](Cc1ccc(N)cc1)C(=O)N[C@@H](CCCN=C(N)N)C(=O)N[C@@H](Cc1c[nH]c2ccccc12)C(N)=O

Activity [1]: inactive | Activity [2]: inactive
SMILES: CC(=O)N[C@@H](Cc1cnc[nH]1)C(=O)N[C@H](Cc1ccc(C(C)(C)C)cc1)C(=O)N[C@@H](CCCNC(=N)N)C(=O)N[C@@H](Cc1c[nH]c2ccccc12)C(N)=O

EC50 (Melanocortin receptor 5): 3.26 nM | Kb (Melanocortin receptor 4 [3]): 5.01 nM | EC50 (Melanocortin receptor 4 [4]): 2.28 nM
SMILES: CC(=O)N[C@@H](Cc1cnc[nH]1)C(=O)N[C@H](Cc1ccccc1)C(=O)N[C@@H](CCCN=C(N)N)C(=O)N[C@@H](Cc1c[nH]c2ccccc12)C(N)=O

Ki (Melanocortin receptor 3 [5]): 5010 nM
SMILES: CC(=O)N[C@H](Cc1cnc[nH]1)C(=O)NC(Cc1ccc2ccccc2c1)C(=O)N[C@@H](CCCNC(=N)N)C(=O)N[C@@H](Cc1c[nH]c2ccccc12)C(N)=O (stereo in doubt)

Ratio EC50 (Mus musculus [6]): 200 | Ratio EC50 (Mus musculus [7]): 200 | fold change (FC) [8]: -2 | fold change (FC) [9]: -2
SMILES: CC(=O)N[C@@H](Cc1cnc[nH]1)C(=O)N[C@H](Cc1ccc(F)cc1)C(=O)N[C@@H](CCCNC(=N)N)C(=O)N[C@@H](Cc1c[nH]c2ccccc12)C(N)=O

Ki (Melanocortin receptor 3 [5]): 350 nM | Kb (Melanocortin receptor 3 [5]): 28.8 nM
SMILES: CC(=O)N[C@@H](Cc1cnc[nH]1)C(=O)N[C@H](Cc1ccc(Br)cc1)C(=O)N[C@@H](CCCNC(=N)N)C(=O)N[C@@H](Cc1c[nH]c2ccccc12)C(N)=O

EC50 [10]: 180 nM | EC50 (Melanocortin receptor 5): 51.1 nM | EC50 (Melanocortin receptor 4 [4]): 63.8 nM
SMILES: CC(=O)N[C@@H](Cc1cnc[nH]1)C(=O)N[C@H](Cc1ccc(C(=O)c2ccccc2)cc1)C(=O)N[C@@H](CCCNC(=N)N)C(=O)N[C@@H](Cc1c[nH]c2ccccc12)C(N)=O

EC50 (Melanocortin receptor 4 [4]): 2.84 nM | fold change (FC) [11]: 1
SMILES: CC(=O)N[C@@H](Cc1cnc[nH]1)C(=O)N[C@H](Cc1ccc(C#N)cc1)C(=O)N[C@@H](CCCNC(=N)N)C(=O)N[C@@H](Cc1c[nH]c2ccccc12)C(N)=O

EC50 [10]: 53.7 nM
SMILES: CC(=O)N[C@@H](Cc1cnc[nH]1)C(=O)N[C@H](Cc1ccc(F)cc1)C(=O)N[C@@H](CCCN=C(N)N)C(=O)N[C@@H](Cc1c[nH]c2ccccc12)C(N)=O

fold change (FC) [12]: 2 | fold change (FC) [11]: 2
SMILES: CC(=O)N[C@@H](Cc1cnc[nH]1)C(=O)N[C@H](Cc1ccc(C)cc1)C(=O)N[C@@H](CCCNC(=N)N)C(=O)N[C@@H](Cc1c[nH]c2ccccc12)C(N)=O

fold change (FC) [12]: 96 | fold change (FC) [11]: 69 | fold change (FC) [8]: 130 | fold change (FC) [9]: 21
SMILES: CC(=O)N[C@@H](Cc1cnc[nH]1)C(=O)N[C@H](Cc1ccc(N)cc1)C(=O)N[C@@H](CCCNC(=N)N)C(=O)N[C@@H](Cc1c[nH]c2ccccc12)C(N)=O

fold change (FC) [12]: 1 | fold change (FC) [11]: 1 | fold change (FC) [8]: 1 | fold change (FC) [9]: 1
SMILES: CC(=O)N[C@@H](Cc1cnc[nH]1)C(=O)N[C@H](Cc1ccccc1)C(=O)N[C@@H](CCCNC(=N)N)C(=O)N[C@@H](Cc1c[nH]c2ccccc12)C(N)=O

fold change (FC) [11]: -2 | Ratio EC50 (Mus musculus [6]): 200 | Ratio EC50 (Mus musculus [7]): 200
SMILES: CC(=O)N[C@@H](Cc1cnc[nH]1)C(=O)N[C@H](Cc1ccc(Cl)cc1)C(=O)N[C@@H](CCCNC(=N)N)C(=O)N[C@@H](Cc1c[nH]c2ccccc12)C(N)=O

EC50 [10]: 2600 nM | EC50 (Melanocortin receptor 5): 730 nM | EC50 (Melanocortin receptor 3 [13]): 12500 nM | EC50 (Melanocortin receptor 4 [4]): 390 nM | fold change (FC) [12]: 171 | fold change (FC) [11]: 223 | fold change (FC) [8]: 99 | fold change (FC) [9]: 23
SMILES: CC(=O)N[C@@H](Cc1cnc[nH]1)C(=O)N[C@H](Cc1ccc(O)cc1)C(=O)N[C@@H](CCCNC(=N)N)C(=O)N[C@@H](Cc1c[nH]c2ccccc12)C(N)=O

fold change (FC) [8]: 5
SMILES: CC(=O)N[C@@H](Cc1cnc[nH]1)C(=O)N[C@H](Cc1ccc([N+](=O)[O-])cc1)C(=O)N[C@@H](CCCNC(=N)N)C(=O)N[C@@H](Cc1c[nH]c2ccccc12)C(N)=O

Ratio EC50 (Mus musculus [6]): 140
SMILES: CC(=O)N[C@@H](Cc1cnc[nH]1)C(=O)N[C@H](Cc1cccc(Cl)c1)C(=O)N[C@@H](CCCNC(=N)N)C(=O)N[C@@H](Cc1c[nH]c2ccccc12)C(N)=O

Ki (Melanocortin receptor 3 [5]): 6170 nM | Kb (Melanocortin receptor 3 [5]): 162 nM
SMILES: CC(=O)N[C@@H](Cc1cnc[nH]1)C(=O)N[C@H](Cc1ccc(C(F)(F)F)cc1)C(=O)N[C@@H](CCCNC(=N)N)C(=O)N[C@@H](Cc1c[nH]c2ccccc12)C(N)=O

fold change (FC) [9]: 1
SMILES: CC(=O)N[C@@H](Cc1cnc[nH]1)C(=O)N[C@H](Cc1ccc(Cl)c(Cl)c1)C(=O)N[C@@H](CCCNC(=N)N)C(=O)N[C@@H](Cc1c[nH]c2ccccc12)C(N)=O

Ki (Melanocortin receptor 3 [5]): 260 nM | Kb (Melanocortin receptor 3 [5]): 38 nM
SMILES: CC(=O)N[C@@H](Cc1cnc[nH]1)C(=O)N[C@H](Cc1ccc(Cl)c(Cl)c1)C(=O)N[C@@H](CCCN=C(N)N)C(=O)N[C@@H](Cc1c[nH]c2ccccc12)C(N)=O
